Key:
H446 cells [1] = test: DNA damage, γH2AX imaging and Western blot, H446 cells; type: cell-based, human
Summary of the method: (§1)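 Cells (5 × 10^4/well) were exposed for 2 h to PBS, unlabeled peptide, free 211At or test compound (1.85, 3.7, 18.5, 37 kBq), then recovered 24 h in fresh medium. For imaging, cells were fixed, permeabilized and stained with mouse anti-γH2AX (1:800). For blotting, RIPA lysates (BCA-normalized) were run on 10% SDS-PAGE and transferred to PVDF. Blocking was 5% milk for 1 h, anti-γH2AX was applied at 4 °C for 12 h, with ECL detection and GAPDH as loading control.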

SCLC tumors (H446) [2] = test: MHC-I and calreticulin expression in SCLC tumors; type: in vivo, BALB/c nude mice; conditions: 1110 kBq administration group, day 1, 4, and 8
Summary of the method: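 In nude mice bearing s.c. H446 tumors, test compound was given i.v. as 1110 kBq once or 370 kBq on days 0, 3 and 7, with PBS controls. Tumors were examined on days 1, 4 and 8 after treatment. MHC-I and calreticulin were stained by immunohistochemistry per manufacturer's instructions, and expression was quantified. Three independent experiments were run in triplicate, reported as mean ± s.d.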

[3] = In vitro stability in mouse serum; type: in vitro ADME; conditions: room temperature, 24 h of incubation, iTLC, average of three independent samples
A549 cells [4] = test: DNA damage, γH2AX imaging and Western blot, A549 cells; type: cell-based, human
Summary of the method: as §1

A549 cells [5] = test: In vitro cytotoxicity; type: cell-based, human; conditions: 24 h exposure, low-level SSTR2 A549 cells
[6] = Adverse effects in SCLC tumor-bearing mice; type: in vivo, BALB/c nude mice
Summary of the method: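 H446 cells (1 × 10^7 in 0.2 mL PBS) were implanted s.c. in the left shoulder of male BALB/c nude mice aged 4–5 weeks (20 ± 1 g). Mice were randomized at 2 weeks and given i.v. tail-vein PBS, unlabeled peptide 5 mg/kg, or test compound (370 kBq, 1110 kBq, or 370 kBq on days 0, 3 and 7). Body weight was followed for 30 days. Blood counts were taken on days 14 and 28 (n = 4). ALT, AST, BUN and Cr were measured on day 28. Liver, spleen, kidney, stomach and lung were H&E-stained at day 30.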

SCLC tumors (H446) [7] = test: Therapeutic efficacy against SCLC; type: in vivo, BALB/c nude mice; conditions: for tumor growth compared with the PBS control group: n = 6–10
Summary of the method: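 Xenografts were s.c. H446 (1 × 10^7 cells) in male BALB/c nude mice, randomized 2 weeks post-inoculation. Tumor size and weight were tracked for 30 days (n = 6–10), and tumor volumes were analysed by one-way ANOVA. At day 30, formalin-fixed tumors had H&E and γH2AX immunofluorescence.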

H446 cells [8] = test: Cellular uptake / binding ratio, H446 cells; type: cell-based, human
Summary of the method: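 Cells were grown in RPMI-1640 with 10% FCS at 37 °C and 5% CO2. Suspensions of 5 × 10^6 cells in PBS, in low-bind tubes, got 3.7 kBq and were agitated at 37 °C for 1, 3 or 6 h. Cells were then pelleted and rinsed twice with ice-cold PBS, and pellets and pooled supernatant/washes were gamma-counted. Parallel tubes held unlabeled peptide as blocker for nonspecific binding. Three independent experiments were run in triplicate.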

[9] = Biodistribution in SCLC tumor-bearing BALB/c nude mice; type: in vivo
Summary of the method: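 H446 cells (1 × 10^7 in 0.2 mL PBS) implanted subcutaneously in left shoulder of male nude mice, 4–5 weeks, 20 ± 1 g. 211At-labelled test compound or free 211At (1110 kBq each) given in parallel via tail vein, n = 4 per group. Killed at 1, 3, 6, 12, 24 h. Tumor, main tissues and whole blood weighed and gamma-counted. Values as %ID/g (thyroid %ID/organ), mean ± s.d.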

[10] = groups A, D (1110 kBq) and E (3 × 370 kBq), day 30
[11] = groups D (1110 kBq) and E (3 × 370 kBq), day 30

Substance: N-succinimidyl-3-[^211At]astatobenzoate-Oct [[^211At]SAB-Oct]
- γH2AX protein, Western blot, H446 cells (H446 cells [1]; 1.85, 3.7, 18.5, or 37 kBq): visually increased
- level of γH2AX in H446 cells compared to PBS (H446 cells [1]; 18.5 and 37 kBq, ****P < 0.001): distinct dose-dependent increase
- expression of MHC-I and calreticulin in tumor over time (SCLC tumors (H446) [2]): first increasing and then decreasing
- radiochemical purity (RCP) after incubation in mouse serum [3]: 93%
- γH2AX protein expression, Western blot, A549 cells (A549 cells [4]; 1.85, 3.7, 18.5, or 37 kBq): slightly expressed only when the dose reached 18.5 or 37 kBq
- level of γH2AX in A549 cells compared to PBS (A549 cells [4]; 37 kBq, ***P < 0.001, still much lower than in H446): slightly higher
- in vitro cytotoxicity to A549 cells (A549 cells [5]): specifically killed SSTR2-positive SCLC cells but not low-level SSTR2 A549 cells
- liver or kidney biochemical function ([6]; 1110 kBq): did not significantly alter
- leukocytopenia or weight loss ([6]; 1110 kBq doses): not observed
- leukocytopenia ([6]; 1110 kBq group, day 28): No leukocytopenia
- Bun values ([6]; 1110 kBq, day 28, P > 0.05): trend of decreased Bun values
- blood cells (leukocyte, lymphocyte, thrombocyte, erythrocyte counts, hematocrit, hemoglobin) ([6]; day 14 and day 28 postinjection, 1110 kBq or multiple dosing, n = 4): no significant change
- difference in ALT and AST concentrations between each group ([6]; day 28, P > 0.05, groups A–E): not significant
- difference in Bun and Cr concentrations between treatments ([6]; day 28, P > 0.05, groups A–E): not significant
- liver H&E [6, 10]: No obvious morphological difference
- lung H&E [6, 10]: no obvious abnormalities
- kidney H&E [6, 11]: brush border of a few renal tubular epithelial cells was slightly exfoliated
- stomach H&E [6, 11]: mild exfoliation of extensive mucosal epithelium
- tumor cell necrosis in H&E assay (SCLC tumors (H446) [7]; 1110 kBq, day 30, compared with PBS and unlabeled octreotide groups): highest cell necrosis
- clusters of γH2AX foci in dissected tumors (SCLC tumors (H446) [7]; 1110 kBq, day 30 after injection): still visible
- tumor growth compared with the PBS control group (SCLC tumors (H446) [7]; group C, single i.v. injection 370 kBq, monitored 30 days): significantly inhibited
- tumor growth compared with the PBS control group (SCLC tumors (H446) [7]; group D, single i.v. injection 1110 kBq, monitored 30 days): significantly inhibited
- tumor growth compared with the PBS control group (SCLC tumors (H446) [7]; group E, 3 times 370 kBq on days 0, 3, and 7, monitored 30 days): significantly inhibited
- binding ratio to H446 cells in comparison to A549 cells (H446 cells [8]; 5 × 10^6 cells in PBS, 3.7 kBq, 37 °C, 1, 3 and 6 h, gamma counter, triplicate): significantly higher
- binding ratio to H446 cells with Oct block (H446 cells [8]; 100-fold excesses of unlabeled Oct as blocking agent): markedly decreased
- uptake in the lung and intestines ([9]; 1110 kBq i.v.): physiologically high uptake
- radioactivity uptake in the thyroid ([9]; 1110 kBq i.v., 1 to 24 h): low radioactivity uptake
- stomach uptake at 1 h postinjection ([9]; 1110 kBq i.v., 1 h, n = 4, mean ± s.d., gamma counter): 17.99 ± 19.65 % ID/g
- maximum tumor uptake ([9]; 1110 kBq i.v., 3 h postinjection, n = 4, mean ± s.d.): 11.46 ± 4.35 % ID/g
- radioactivity in all tissues after 24 h ([9]; 1110 kBq i.v., 24 h): Low levels of radioactivity
- stomach uptake at 24 h ([9]; 1110 kBq i.v., 24 h, n = 4, mean ± s.d.): 2.87 ± 0.86 % ID/g
- deastatination in vivo ([9]; observed in the spleen, lung, and stomach): slight deastatination
